Publication PMC6687308 (Journal of natural products, 2017)
“Also recorded” adds a separate entry of the source. Read-outs that look alike come from different tables or passages of the source.

Assays:
human TRPM2 = human TRPM2 (Homo sapiens, UniProt O94759); format: cell-based; conditions: for TRPM2 current amplitudes at fivefold higher concentration: fivefold higher concentrations
[1] = tested on: TRPM2-overexpressing HEK293 cells; format: cell-based
TRPM2 = conditions: with preincubation; cited from earlier work
CRAC (Orai1/STIM1) = CRAC (Orai1/STIM1) (Homo sapiens, UniProt Q96D31); format: cell-based; conditions: 2 μM, 30–60 min exposure
Sequence of CRAC (Orai1/STIM1) (Q96D31 whole entry, species assumed): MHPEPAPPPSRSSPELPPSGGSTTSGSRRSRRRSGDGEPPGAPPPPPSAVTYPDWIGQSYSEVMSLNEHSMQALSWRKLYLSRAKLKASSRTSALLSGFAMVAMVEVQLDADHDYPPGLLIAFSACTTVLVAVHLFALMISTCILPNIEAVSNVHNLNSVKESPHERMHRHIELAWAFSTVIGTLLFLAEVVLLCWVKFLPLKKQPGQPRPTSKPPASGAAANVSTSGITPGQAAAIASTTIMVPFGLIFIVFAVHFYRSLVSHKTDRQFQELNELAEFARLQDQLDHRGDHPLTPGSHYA
Sequence of CRAC (Orai1/STIM1) (Q13586 23-685 partner, species assumed): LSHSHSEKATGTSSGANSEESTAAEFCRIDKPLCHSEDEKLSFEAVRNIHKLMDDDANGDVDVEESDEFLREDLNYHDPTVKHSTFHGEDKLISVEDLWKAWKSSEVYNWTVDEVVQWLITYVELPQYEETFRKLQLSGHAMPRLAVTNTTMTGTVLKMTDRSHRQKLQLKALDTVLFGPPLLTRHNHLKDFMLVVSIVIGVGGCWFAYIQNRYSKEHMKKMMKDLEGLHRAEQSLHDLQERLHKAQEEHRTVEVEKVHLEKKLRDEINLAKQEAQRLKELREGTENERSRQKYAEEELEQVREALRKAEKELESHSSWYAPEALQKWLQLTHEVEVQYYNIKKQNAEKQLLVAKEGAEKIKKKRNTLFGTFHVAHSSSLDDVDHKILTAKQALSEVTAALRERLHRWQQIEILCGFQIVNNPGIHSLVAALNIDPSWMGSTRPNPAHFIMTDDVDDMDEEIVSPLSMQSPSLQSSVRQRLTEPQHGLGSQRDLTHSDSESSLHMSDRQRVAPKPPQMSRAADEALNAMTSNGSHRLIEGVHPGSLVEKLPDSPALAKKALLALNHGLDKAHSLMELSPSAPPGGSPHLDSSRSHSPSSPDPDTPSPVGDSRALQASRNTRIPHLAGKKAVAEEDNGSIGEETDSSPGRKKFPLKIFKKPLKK
Outline: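 HEK293 cells stably expressing STIM1 were transiently transfected with CRACM1-pIRES2-EGFP and patched 24–48 h later, with EGFP identifying cotransfected cells. External solution contained 10 mM CaCl2 and 10 mM TEA-Cl (pH 7.2, 300 mOsm). Ramps ran −150 to +150 mV over 50 ms. Bath solution was control or supplemented with test compound. Current–voltage relationships were taken at 100 s.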

endogenous TRPM4 = endogenous TRPM4 (Homo sapiens, UniProt Q8TD43); test: Whole-cell patch clamp of endogenous TRPM4-like currents in Jurkat T lymphocytes; format: cell-based; conditions: 500 nM
Sequence of endogenous TRPM4 (Q8TD43 whole entry): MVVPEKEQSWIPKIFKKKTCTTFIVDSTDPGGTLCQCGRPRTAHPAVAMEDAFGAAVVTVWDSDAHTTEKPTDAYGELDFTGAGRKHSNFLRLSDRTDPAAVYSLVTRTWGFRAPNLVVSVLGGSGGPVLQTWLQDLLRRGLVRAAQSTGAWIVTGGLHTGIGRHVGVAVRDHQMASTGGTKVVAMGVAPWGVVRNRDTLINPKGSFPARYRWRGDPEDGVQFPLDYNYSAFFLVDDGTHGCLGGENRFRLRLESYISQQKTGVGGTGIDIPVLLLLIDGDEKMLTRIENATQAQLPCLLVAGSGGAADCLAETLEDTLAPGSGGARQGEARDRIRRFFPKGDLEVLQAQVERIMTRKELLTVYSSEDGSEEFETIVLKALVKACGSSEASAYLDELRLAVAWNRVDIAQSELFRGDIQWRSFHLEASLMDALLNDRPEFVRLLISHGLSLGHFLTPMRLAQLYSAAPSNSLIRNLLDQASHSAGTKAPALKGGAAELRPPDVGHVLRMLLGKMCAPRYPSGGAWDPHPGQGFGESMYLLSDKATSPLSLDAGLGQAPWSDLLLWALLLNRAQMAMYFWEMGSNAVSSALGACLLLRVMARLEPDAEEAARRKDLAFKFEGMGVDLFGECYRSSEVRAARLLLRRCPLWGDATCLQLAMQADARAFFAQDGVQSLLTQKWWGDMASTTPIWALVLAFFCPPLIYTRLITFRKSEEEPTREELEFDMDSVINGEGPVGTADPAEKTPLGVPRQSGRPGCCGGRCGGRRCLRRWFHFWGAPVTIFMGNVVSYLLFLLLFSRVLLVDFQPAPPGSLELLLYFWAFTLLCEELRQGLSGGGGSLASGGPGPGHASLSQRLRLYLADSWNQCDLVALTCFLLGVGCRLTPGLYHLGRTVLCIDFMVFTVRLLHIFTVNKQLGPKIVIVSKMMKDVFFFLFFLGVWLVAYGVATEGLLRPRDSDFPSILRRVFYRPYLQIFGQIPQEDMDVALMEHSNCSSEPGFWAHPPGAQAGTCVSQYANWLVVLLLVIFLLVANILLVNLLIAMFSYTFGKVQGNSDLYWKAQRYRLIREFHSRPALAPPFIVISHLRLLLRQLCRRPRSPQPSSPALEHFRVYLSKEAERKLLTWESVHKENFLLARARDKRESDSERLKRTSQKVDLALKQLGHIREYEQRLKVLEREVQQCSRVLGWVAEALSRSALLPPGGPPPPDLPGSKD
Outline: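 Jurkat T cells were incubated with 500 nM test compound or none in standard external solution before whole-cell recording. Recordings were made within the first 60 min of incubation. Pipette: Cs-glutamate-based solution with intracellular Ca2+ clamped to 2 μM. Ramps ran −100 to +100 mV (50 ms, 0.5 Hz) from 0 mV, at 21–25 °C. Currents were extracted at −80 mV.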

INS-1 cells = test: Appearance of INS-1 cells during exposure in patch-clamp sessions; format: cell-based, rat
Outline: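 Rat insulinoma INS-1 cells were grown at 37 °C, 5% CO2 in RPMI with 10% FBS. During whole-cell patch-clamp sessions at 21–25 °C, cells were held in standard external Ringer's solution with continual exposure to the test compound.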

endogenous TRPM2 = endogenous TRPM2 (Rattus norvegicus, UniProt E9PTA2); format: cell-based
Outline: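 INS-1 cells (RPMI, 10% FBS) were held in standard external Ringer's (pH 7.2) containing the test compound. Whole-cell currents were recorded during the first 60 min, at 21–25 °C. Pipette: 140 mM Cs-glutamate, unbuffered Ca2+, ADPR 100 or 500 μM. Ramps ran −100 to +100 mV (50 ms, 0.5 Hz). Amplitudes at −80 mV and 50 s were expressed as percent inhibition of control and fitted for IC50 and Hill coefficient.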

TRPV1 = TRPV1 (Rattus norvegicus, UniProt O35433); format: cell-based; conditions: 500 nM, 10 μM capsaicin
Sequence of TRPV1 (O35433 whole entry): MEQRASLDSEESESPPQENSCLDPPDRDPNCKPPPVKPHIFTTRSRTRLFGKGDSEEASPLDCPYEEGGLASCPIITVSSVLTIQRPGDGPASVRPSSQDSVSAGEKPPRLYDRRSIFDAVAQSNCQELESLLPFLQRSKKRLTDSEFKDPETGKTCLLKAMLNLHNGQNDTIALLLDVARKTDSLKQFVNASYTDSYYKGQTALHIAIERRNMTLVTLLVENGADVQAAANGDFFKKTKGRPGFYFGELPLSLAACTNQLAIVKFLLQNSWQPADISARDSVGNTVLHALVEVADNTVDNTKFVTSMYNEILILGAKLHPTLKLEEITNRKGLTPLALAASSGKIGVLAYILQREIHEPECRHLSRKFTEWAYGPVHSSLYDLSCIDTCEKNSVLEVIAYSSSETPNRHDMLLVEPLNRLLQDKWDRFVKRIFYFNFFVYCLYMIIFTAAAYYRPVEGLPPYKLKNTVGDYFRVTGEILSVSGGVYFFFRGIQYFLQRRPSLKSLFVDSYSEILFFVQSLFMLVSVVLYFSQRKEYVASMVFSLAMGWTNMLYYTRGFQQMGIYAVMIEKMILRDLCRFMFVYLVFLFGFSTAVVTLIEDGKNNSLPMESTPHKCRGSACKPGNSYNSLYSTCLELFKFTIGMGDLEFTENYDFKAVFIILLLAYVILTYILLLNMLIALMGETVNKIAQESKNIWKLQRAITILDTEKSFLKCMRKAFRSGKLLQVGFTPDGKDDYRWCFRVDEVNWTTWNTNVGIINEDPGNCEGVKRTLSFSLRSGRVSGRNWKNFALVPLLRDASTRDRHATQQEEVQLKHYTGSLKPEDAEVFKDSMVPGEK
Outline: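 INS-1 cells were incubated with 500 nM test compound or none in standard external Ringer's solution before whole-cell patch clamp at 21–25 °C. Pipette: 140 mM Cs-glutamate, 8 NaCl, 1 MgCl2, 10 HEPES (pH 7.2), with Ca2+ left unbuffered. Ramps ran −100 to +100 mV over 50 ms at 0.5 Hz from a 0 mV holding potential. Amplitudes were taken at −80 mV.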

mouse TRPM7 = mouse TRPM7 (Mus musculus, UniProt Q923J1); test: Whole-cell patch clamp of TRPM7 currents in tetracycline-inducible HEK293 cells; format: cell-based; conditions: +80 mV, 200 s
Outline: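 Tetracycline-inducible HEK293 cells carrying FLAG-murine TRPM7 were induced with 1 μg/mL tetracycline 5–22 h beforehand. Cells were then incubated 15 min in culture medium with 100 nM, 500 nM or 2 μM test compound. Pipette: 140 mM K-glutamate with 10 mM BAPTA. Ramps ran −100 to +100 mV at 0.5 Hz, 21–25 °C. Amplitudes, not capacitance-corrected, were taken at +80 mV and 200 s, normalized, and fitted for IC50 and Hill coefficient.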

Sequence of human TRPM2 (O94759 whole entry): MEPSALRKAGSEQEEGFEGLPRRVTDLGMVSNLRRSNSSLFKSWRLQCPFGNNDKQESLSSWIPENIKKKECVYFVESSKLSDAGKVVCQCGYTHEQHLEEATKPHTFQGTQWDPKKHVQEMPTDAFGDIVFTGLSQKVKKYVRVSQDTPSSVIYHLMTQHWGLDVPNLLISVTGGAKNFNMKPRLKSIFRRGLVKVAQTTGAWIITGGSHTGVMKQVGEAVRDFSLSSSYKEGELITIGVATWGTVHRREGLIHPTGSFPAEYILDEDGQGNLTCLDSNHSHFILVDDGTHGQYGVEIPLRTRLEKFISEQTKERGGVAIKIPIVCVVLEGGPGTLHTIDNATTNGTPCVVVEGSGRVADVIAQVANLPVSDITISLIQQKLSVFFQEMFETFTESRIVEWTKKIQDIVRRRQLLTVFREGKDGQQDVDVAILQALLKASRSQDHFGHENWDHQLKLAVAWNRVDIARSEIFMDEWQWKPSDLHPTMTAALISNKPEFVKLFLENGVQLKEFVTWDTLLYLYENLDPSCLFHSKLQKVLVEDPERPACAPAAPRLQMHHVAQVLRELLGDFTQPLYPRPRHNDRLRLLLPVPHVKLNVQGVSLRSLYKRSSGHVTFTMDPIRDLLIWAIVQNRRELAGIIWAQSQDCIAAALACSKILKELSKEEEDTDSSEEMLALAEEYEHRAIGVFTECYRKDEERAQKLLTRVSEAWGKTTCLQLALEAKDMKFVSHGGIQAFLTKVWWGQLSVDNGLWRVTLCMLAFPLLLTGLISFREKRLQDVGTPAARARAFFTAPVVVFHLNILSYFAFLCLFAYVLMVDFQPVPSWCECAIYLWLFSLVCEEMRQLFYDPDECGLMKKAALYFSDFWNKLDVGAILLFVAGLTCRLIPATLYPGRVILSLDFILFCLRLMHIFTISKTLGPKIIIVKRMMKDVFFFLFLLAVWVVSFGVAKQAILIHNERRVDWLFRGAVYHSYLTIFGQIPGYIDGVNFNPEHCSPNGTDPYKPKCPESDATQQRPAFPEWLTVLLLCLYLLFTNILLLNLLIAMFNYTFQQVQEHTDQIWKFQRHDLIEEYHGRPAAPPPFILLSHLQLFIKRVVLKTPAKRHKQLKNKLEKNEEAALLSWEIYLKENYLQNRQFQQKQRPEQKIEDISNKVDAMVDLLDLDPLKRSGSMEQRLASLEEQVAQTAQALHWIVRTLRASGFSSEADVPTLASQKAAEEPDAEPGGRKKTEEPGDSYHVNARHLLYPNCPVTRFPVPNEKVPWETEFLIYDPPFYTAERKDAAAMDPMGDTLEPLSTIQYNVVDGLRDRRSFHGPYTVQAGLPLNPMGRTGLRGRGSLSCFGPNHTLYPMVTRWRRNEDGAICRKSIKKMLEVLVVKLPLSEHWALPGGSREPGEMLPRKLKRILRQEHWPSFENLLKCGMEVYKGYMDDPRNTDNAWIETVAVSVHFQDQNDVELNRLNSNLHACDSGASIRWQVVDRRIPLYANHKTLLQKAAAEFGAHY

SMILES: O=c1[nH]c2ccccc2n1C1CCN(Cc2ccc(-c3nc4cc5[nH]cnc5cc4nc3-c3ccccc3)cc2)CC1 [Akt inhibitor VIII, 1,3-dihydro-1-(1-((4-(6-phenyl-1H-imidazo[4,5-g]quinoxalin-7-yl)phenyl)methyl)-4-piperidinyl)-2H-benzimidazol-2-one]
- Effect on TRPM2-mediated currents (human TRPM2; 200 nM, 60 min preincubation, 500 μM ADPR): failed to affect
- TRPM2 current amplitudes at fivefold higher concentration (human TRPM2; data not shown): comparable to control cells
- Effect on cell viability at fivefold higher concentration [1]: affected cell viability

SMILES: O=C1NCCc2c(OCCCCN3CCCCC3)cccc21 [DPQ, 3,4-dihydro-5-[4-(1-piperidinyl)butoxyl]-1(2H)-isoquinolinone]
- Effect on TRPM2-mediated currents (ADPR in pipet) (human TRPM2; PARP-1 inhibitors, 100 μM ADPR, first 60 min): did not affect

SMILES: COc1cc(/C=C/C(=O)CC(=O)/C=C/c2ccc(O)c(OC)c2)ccc1O [curcumin]
- Concentration range blocking TRPM2 currents (TRPM2): low nanomolar range

SMILES: O=C(O)CC[C@@H](Cc1ccc(OCc2ccccc2)cc1)NC(=O)CCCCCCc1ccccc1 [sPLA2 inhibitor, 5-(4-benzyloxyphenyl)-4S-(7-phenylheptanoylamino)pentanoic acid]
- Effect on TRPM2-mediated currents (human TRPM2; 5 μM, 100 μM ADPR): lack of effect
- Cell death during a 1 h recording session ([1]; 5–10-fold higher concentrations, data not shown): significant cell death

SMILES: CC(=O)O[C@H]1C[C@@H]2[C@@]3(C)CCCC(C)(C)[C@@H]3CC[C@@]2(C)[C@@H]2CC=C(C=O)[C@H](C=O)[C@@]12C [scalaradial]
- Effect on CRAC currents (CRAC (Orai1/STIM1)): no significant inhibition; also recorded: did not significantly affect; also recorded: failed to inhibit
- Effect on TRPM4 current (endogenous TRPM4): without affecting the current; also recorded: failed to inhibit
- Time cells appeared healthy with continual exposure (INS-1 cells; 500 nM and lower concentrations): at least 1 h
- Condition of INS-1 cells (INS-1 cells; 2 μM): rapidly deteriorated
- Effect on ADPR-induced currents (endogenous TRPM2; 0.5–2.0 μM): largely abolished
- Hill coefficient of INS-1 TRPM2 dose-response fit (endogenous TRPM2; −80 mV, 50 s): 4
- Effect on TRPV1 current (TRPV1): does not inhibit; also recorded: failed to inhibit
- Incubation time to reach full potency (full onset) of TRPM2 inhibition (human TRPM2; 2 μM scalaradial): ~ 20 min
- Effect of acute application on TRPM2 currents (human TRPM2; 2 μM, acute application): did not significantly affect
- Hill coefficient of TRPM2 concentration-response fit (human TRPM2; 30–60 min incubation, −80 mV, 100 s): 1.3
- Time dependency of TRPM2 inhibition when added internally (human TRPM2; added to the cell internally, data not shown): not affected
- Time to recovery of TRPM2 currents after drug removal (human TRPM2; after 60 min incubation in 2 μM): ≤ 5 min
- Hill coefficient of TRPM7 concentration-response fit (mouse TRPM7): 2

SMILES: COC[C@H]1OC(=O)c2coc3c2[C@@]1(C)C1=C(C3=O)[C@@H]2CCC(=O)[C@@]2(C)C[C@H]1OC(C)=O [wortmannin]
- Effect on TRPM2-mediated currents (human TRPM2; 20 nM, 60 min preincubation, 500 μM ADPR): failed to affect
- TRPM2 current amplitudes at fivefold higher concentration (human TRPM2; data not shown): comparable to control cells
- Effect on cell viability at fivefold higher concentration ([1]; fivefold higher concentrations, cell rounding, granule formation, blebbing, data not shown): affected cell viability
